Measured values as given in ChEMBL document CHEMBL5532699, “Design, docking optimization, and evaluation of biotin-PEG4-1,8-naphthalimide as a potent and safe antitumor agent with dual targeting of ferroptosis and DNA” (RSC Med Chem, 2024).
Activity calls are given as the source filed them. The calls are words filed in the database; no cut-off is given here.

Tests used:
[1] = tested on: T-24; test: Antiproliferative activity against human T24 cells incubated for 48 hrs by MTT assay; format: functional, cell-based; settings: T-24, 48 h
Summary of the method: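 Monolayer cells in DMEM with 10% FBS, penicillin and streptomycin, 37°C, 5% CO2. Exponentially growing cells were seeded in 96-well plates and exposed to compound for 48 h. MTT was then added for 4 h at 37°C. Medium was removed, formazan dissolved in DMSO, and OD read at 490 nm. Each plate had five replicate wells, and assays were repeated three times per line.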

[2] = Toxicity in nude mouse xenografted with human MGC-803 cells assessed as pathological changes in liver at 12 to 48 mg/kg, ip administered once every two days for 21 days by H and E staining based analysis; format: organism-based; settings: in vivo, 504 h, dose 12-48 mg/kg, time 21 day
Summary of the method: (§1)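 Nude mice carrying s.c. xenografts (1×10^6 cells, right flank) randomized at 60–80 mm³ (n = 6), dosed i.p. every 2 days in 5% v/v DMSO/saline. Major organs examined by H&E staining at 200× magnification.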

[3] = Toxicity in nude mouse xenografted with human MGC-803 cells assessed as pathological changes in lungs at 12 to 48 mg/kg, ip administered once every two days for 21 days by H and E staining based analysis; format: organism-based; settings: in vivo, 504 h, dose 12-48 mg/kg, time 21 day; summary of the method: as §1
[4] = tested on: MGC-803; test: Inhibition of DNA synthesis in human MGC-803 cells at 25 to 50 uM incubated for 24 hrs by EdU staining based fluorescence microscopic analysis; format: functional, cell-based; settings: dose 25-50 µM
[5] = tested on: MGC-803; test: Induction of ferroptosis in human MGC-803 cells assessed as increase in intracellular lipid peroxide and ROS level by measuring increase in green fluorescence intensity at 50 uM incubated for 24 hrs by BODIPY 581/591 C11 staining based confocal microscopic analysis; format: functional, cell-based

SMILES: CN(C)CCN1C(=O)c2cccc3c(N4CCN(C(=O)CCOCCOCCOCCOCCNC(=O)CCCCC5SCC6NC(=O)NC65)CC4)ccc(c23)C1=O (stereo not given)
- IC50 [1]: > 50 µM
- Activity [2]: Non-Toxic
- Activity [3]: Non-Toxic
- inhibition [4]: Active
- Activity [5]: Active
